ChEMBL document CHEMBL3739264, “Synthesis and bio-evaluation of novel quinolino-stilbene derivatives as potential anticancer agents” (Bioorg Med Chem, 2015)
Calls of active or inactive are those of the source. No cut-off for these calls is given here.

Experiments:
HeLa [1] = test: Cell cycle arrest in human HeLa cells assessed as accumulation at G2/M phase at 6 uM after 48 hrs by flow cytometry analysis relative to control; assay type: functional
Outline: (§1)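 About 1 × 10^6 cells per plate seeded overnight, then treated with compound and harvested at set times. Cells fixed in 75% ethanol at -20°C for 12-24 h and stained 1 h with 100 µg/ml PI, 100 µg/ml RNase A and 0.3% NP-40 in PBS. DNA content measured by flow cytometry; phase fractions compared with sham-treated cells.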

HeLa [2] = test: Cell cycle arrest in human HeLa cells assessed as accumulation at S phase at 6 uM after 72 hrs by flow cytometry analysis relative to control; assay type: functional; outline: as §1
HeLa [3] = test: Induction of mitosis arrest in human HeLa cells assessed as condensation of chromosome at 6 uM after 12 hrs using DAPI staining by immunofluorescence microscopic analysis; assay type: functional, cell-based
Outline: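 HeLa cells on coverslips treated 12 h, fixed in ice-cold methanol at -20°C. Stained with anti-α-tubulin and anti-lamin A (primary 1:200 overnight at 4°C, fluorescent secondary 1 h) and DAPI for DNA. Mitotic morphology scored by fluorescence microscopy.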

HeLa [4] = test: Cell cycle arrest in human HeLa cells assessed as accumulation at sub-G1 phase at 6 uM after 48 hrs by flow cytometry analysis relative to control; assay type: functional; outline: as §1
MDA-MB-231 = test: Cell cycle arrest in human MDA-MB-231 cells assessed as accumulation at G2/M phase at 6 uM after 24 hrs by flow cytometry analysis relative to control; assay type: functional; outline: as §1
HeLa [5] = test: Cell cycle arrest in human HeLa cells assessed as accumulation at S phase at 6 uM after 24 hrs by flow cytometry analysis relative to control; assay type: functional; outline: as §1
[6] = Cell cycle arrest in human MCF10A cells assessed as accumulation at S phase at 6 uM after 48 hrs by flow cytometry analysis relative to control; assay type: functional, cell-based; conditions: MCF-10A; outline: as §1

FC(F)(F)c1cccc(/C=C\c2cc3ccccc3nc2Cl)c1
Activity (HeLa [1]): 23.9%
Activity (HeLa [2]): 17.7%
Activity (HeLa [3]): Active
Activity (HeLa [4]): 40.6%
Activity (MDA-MB-231): 38.3%
Activity (HeLa [5]): 8.1%
Activity [6]: 17.9%
